Data on 1 molecule can be found in ChEMBL document CHEMBL4145607, “Tamarixetin Exhibits Anti-inflammatory Activity and Prevents Bacterial Sepsis by Increasing IL-10 Production” (J Nat Prod, 2018).

For series [1], the system named is BMDC. The series is described as follows: Increase in microRNA155 expression in LPS-induced C57BL/6 mouse BMDC at 25 uM pretreated for 30 mins followed by LPS-challenge measured after 6 hrs by qRT-PCR analysis. It is filed as functional, cell-based. In a few lines: (§1)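 Total RNA was extracted from BMDCs with TRIzol and reverse transcribed. miR-146a, miR-155 and miR-187 were quantified by real-time qPCR with gene-specific primers.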
For orientation: In qPCR the cycle at which signal appears reflects the starting amount.

In series [2] the test system is BMDC. The series is described as follows: Inhibition of Escherichia coli DH5alpha infection-induced immune response in C57BL/6 mouse BMDC assessed as reduction in IL-12p70 secretion at 25 uM pretreated for 60 to 120 mins followed by Escherichia coli DH5alpha infection for 6 hrs by ELISA. It is filed as functional, cell-based. In outline: (§2)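 C57BL/6 BMDCs received 25 μM compound and E. coli DH5α, 3 × 10^6 CFU·mL−1. Schedules were: compound 30 min before a 6 h infection; co-addition for 6 h; or compound for 30, 60, 90 or 120 min plus 6 h infection. Supernatant TNF-α, IL-6, IL-10 and IL-12p70 were measured by ELISA. At least three experiments in triplicate.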
In general terms: ELISA stands for enzyme-linked immunosorbent assay.

Series [3] relates to BMDC. As to the kind of experiment: Increase in microRNA187 expression in LPS-induced C57BL/6 mouse BMDC at 25 uM pretreated for 30 mins followed by LPS-challenge measured after 6 hrs by qRT-PCR analysis. It is filed as functional, cell-based. In a few lines:
as §1

Series [4] has as its system BMDC. As to the kind of experiment: Inhibition of Escherichia coli K1 infection-induced immune response in C57BL/6 mouse BMDC assessed as reduction in TNFalpha secretion at 25 uM pretreated for 60 to 120 mins followed by Escherichia coli K1 infection for 6 hrs by ELISA. The format is functional, cell-based. In outline:
(§3)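 BMDCs from C57BL/6 mice were given 25 μM compound and E. coli K1, […]. Timing was: compound 30 min before a 6 h infection; cotreatment for 6 h; or compound for 30–120 min with 6 h infection. Supernatant cytokines (TNF-α, IL-6, IL-10, IL-12p70) were measured by ELISA. At least three experiments in triplicate.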

In series [5] the test system is BMDC. The series is described as follows: Inhibition of Escherichia coli DH5alpha infection-induced immune response in C57BL/6 mouse BMDC assessed as reduction in TNFalpha secretion at 25 uM pretreated for 30 mins followed by Escherichia coli DH5alpha infection for 6 hrs by ELISA. It is filed as functional, cell-based. In outline:
as §2

The subject of series [6] is BMDC. The series is described as follows: Inhibition of LPS-induced immune response in C57BL/6 mouse BMDC assessed as reduction in IL-6 secretion up to 25 uM pretreated for 30 mins followed by LPS-challenge measured after 6 hrs by ELISA. It is filed as functional, cell-based. In outline:
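Mouse BMDCs (female C57BL/6 bone marrow, GM-CSF-derived, ≥90% CD11c+ on day 7) pretreated 30 min with graded compound concentrations, then stimulated with LPS 50 ng/mL for 6 h. Supernatant TNF-α, IL-6, IL-10 and IL-12p70 quantified by sandwich ELISA. Mean ± SEM vs LPS-only cells; experiments repeated at least three times.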

For series [7], the system named is Mus musculus. As to the kind of experiment: Antiseptic activity in Balb/c mouse model of Escherichia coli K1 infection-induced sepsis assessed as reduction in serum endotoxin level at 1 mg/kg, ip pretreated for 1 hr followed by Escherichia coli K1 infection measured after 12 hrs by chromogenic assay. The format is functional, organism-based. In a few lines:
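BALB/c mice dosed i.p. 1 h before i.p. E. coli K1 (1 × 10^6 CFU per mouse), sera taken at 12 h. Serum diluted 10-fold in endotoxin-free PBS, LAL chromogenic end-point assay; background subtracted, quantified against E. coli endotoxin standard, reported as EU·mL−1.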

For series [8], the system named is BMDC. The series is described as follows: Inhibition of LPS-induced immune response in C57BL/6 mouse BMDC assessed as reduction in TNFalpha secretion at 25 uM treated 6 hrs post LPS-challenge measured after 30 mins by ELISA. The format is functional, cell-based. In outline: (§4)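 Bone marrow DCs from 6-week-old female C57BL/6 mice, RBC-lysed, cultured in RPMI-1640/10% FBS with 10 ng/mL rmGM-CSF, 37 °C, 5% CO2. Cells given LPS 50 ng/mL for 6 h, then 25 μM compound added for 30, 60, 90 or 120 min. Supernatant TNF-α, IL-6, IL-10, IL-12p70 measured by sandwich ELISA. Mean ± SEM, compared with LPS-only DCs.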

The subject of series [9] is BMDC. As to the kind of experiment: Cytotoxicity against C57BL/6 mouse BMDC assessed as effect on cell viability up to 100 uM after 24 hrs by luminescence assay. It is filed as cell-based. In outline:
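BMDCs came from C57BL/6 marrow cultured 7 days with 10 ng·mL−1 GM-CSF. Cells at 1 × 10^4 per well were incubated 24 h with 6.25–200 μM compound, with DMSO and H2O2 controls. Viability was read as ATP by luminescence. Means ± SEM.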

Series [10] concerns Mus musculus. The series is described as follows: Antiinflammatory activity in Balb/c mouse model of LPS-induced endotoxemia assessed as increase in IL10 producing B10 population in splenocyte at 1 mg/kg, ip pretreated for 1 hr followed by LPS-challenge measured after 12 hrs by flow cytometric analysis. It is filed as functional, organism-based. (In general: In flow cytometry, cells or beads pass a laser one at a time.)

The subject of series [11] is BMDC. As to the kind of experiment: Inhibition of Escherichia coli DH5alpha infection-induced immune response in C57BL/6 mouse BMDC assessed as reduction in IL-6 secretion at 25 uM pretreated for 30 mins followed by Escherichia coli DH5alpha infection for 6 hrs by ELISA. It is filed as functional, cell-based. In a few lines:
as §2

Series [12] concerns BMDC. As to the kind of experiment: Inhibition of LPS-induced immune response in C57BL/6 mouse BMDC assessed as reduction in IL-6 secretion at 25 uM treated 6 hrs post LPS-challenge measured after 30 mins by ELISA. It is filed as functional, cell-based. In a few lines:
as §4

Series [13] concerns Mus musculus. The series is described as follows: Antiseptic activity in Balb/c mouse model of Escherichia coli K1 infection-induced sepsis assessed as reduction in serum IL6 level at 1 mg/kg, ip pretreated for 1 hr followed by Escherichia coli K1 infection measured after 2 hrs by ELISA. The format is functional, organism-based. In a few lines: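 BALB/c mice received 1 mg·kg−1 i.p. 1 h before i.p. E. coli K1 RS218, 1 × 10^6 CFU per mouse. Serum was collected at 2 h, and TNF-α, IL-6 and IL-10 were quantified by sandwich ELISA. Means ± SEM.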

In series [14] the test system is BMDC. The series is described as follows: Inhibition of Escherichia coli K1 infection-induced immune response in C57BL/6 mouse BMDC assessed as increase in IL10 secretion at 25 uM pretreated for 30 mins followed by Escherichia coli K1 infection for 6 hrs by ELISA. It is filed as functional, cell-based. In a few lines:
as §3

Series [15] concerns BMDC. As to the kind of experiment: Inhibition of Escherichia coli DH5alpha infection-induced immune response in C57BL/6 mouse BMDC assessed as reduction in TNFalpha secretion at 25 uM pretreated for 60 to 120 mins followed by Escherichia coli DH5alpha infection for 6 hrs by ELISA. It is filed as functional, cell-based. In a few lines: as §2

Calls of active or inactive are those of the source. The calls are words filed in the database; no cut-off is given here.

As to `COc1ccc(-c2oc3cc(O)cc(O)c3c(=O)c2O)cc1O` [TAMARIXETIN], the result in the series with BMDC [1], with BMDC [3], in the series with Mus musculus [7], in the series with Mus musculus [10] and with Mus musculus [13] was Active. In addition, the inhibition entry in the series on BMDC [2], with BMDC [4] and in the series on BMDC [15] was “inactive” throughout. Moreover, the inhibition entry in the series with BMDC [5], with BMDC [6], in the series on BMDC [8], in the series with BMDC [11], with BMDC [12] and in the series on BMDC [14] was “Active” each time. Besides, the Activity result in the series with BMDC [9] is reported as “Non-Toxic”.
